In assay [1] the test system is Paracentrotus lividus. Nature of the assay: Antimitotic activity against sea urchin embryo model assessed as cleavage alteration of fertilized egg compound treated at 8 to 20 mins post-fertilization and 45 to 55 mins prior to first mitotic cycle completion measured 2.5 to 5.5 hrs post-fertilization. It is filed as functional. The gist of the method: (§1)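 Fertilized eggs are exposed 8–20 min after fertilization to 2-fold decreasing concentrations. Stocks are 10 mM in DMSO, then diluted 10-fold in 95% EtOH; final DMSO is at most 0.05% and EtOH at most 1%. Embryos are kept as a monolayer, up to 2000 embryos/mL, in filtered seawater at room temperature. The value is the threshold concentration giving cleavage alteration, embryo death before hatching or full mitotic arrest. Duplicates were run.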

Assay [2] deals with Paracentrotus lividus. Briefly: Antimitotic activity against sea urchin embryo free-swimming blastula model assessed as embryo spinning compound treated at 8 to 10 hrs post-fertilization measured after 0.25 to 20 hrs. It counts as functional, Blastula stage.
The subject of assay [3] is Paracentrotus lividus. Briefly: Antimitotic activity against sea urchin embryo model assessed as cleavage arrest of fertilized egg compound treated at 8 to 20 mins post-fertilization and 45 to 55 mins prior to first mitotic cycle completion measured 2.5 to 5.5 hrs post-fertilization. It is filed as functional. In a few lines:
as §1

Assay [4] is described as follows: Growth inhibition of human NCI60 cells at 10 uM after 48 hrs by SRB assay. Particulars: NCI60, 48 h, values are per cent of control. It is filed as functional. In general terms: In SRB staining, fixed cells bind dye roughly in proportion to their protein.

For `COc1ccc(-n2nnc(C#N)c2-c2cccc(OC)c2)cc1`, the EC in assay [1] was found to be 0.2 µM; in assay [2], 5 µM; in assay [3], 1 µM.

As to `COc1cc(-c2c(C(N)=O)nnn2-c2cc(OC)c(OC)c(OC)c2)cc(OC)c1OC`, the EC in assay [1], in assay [2] and in assay [3] was more than 4 µM throughout. The compound also yielded a growth, % of control at 10 µM in assay [4] of 102%.

Take `COc1ccc(-c2c(C#N)nnn2-c2ccc(OC)cc2)cc1`: the EC in assay [1] is 4 µM; in assay [2] it was more than 4 µM; in assay [3], more than 4 µM. The growth, % of control at 10 µM in assay [4] stood at 96.7%.

In the case of `COc1cc(-c2c(C#N)nnn2-c2cccc(Cl)c2)cc(OC)c1OC`, the EC was 0.5 µM in assay [1], more than 5 µM in assay [2] and 2 µM in assay [3]. The compound further registered a growth, % of control at 10 µM in assay [4] of 92.6%.

`Clc1cccc(-n2nncc2-c2ccccc2)c1`: the EC in assay [1], in assay [2] and in assay [3] was more than 4 µM throughout.

For the compound `COc1ccc(-c2c(N)nnn2-c2cc(OC)c(OC)c(OC)c2)cc1`, the EC is 0.1 µM in assay [1], more than 5 µM in assay [2] and more than 4 µM in assay [3].

In the case of `Nc1nnn(-c2cccc(Cl)c2)c1-c1ccccc1`, the EC in assay [1], in assay [2] and in assay [3] was more than 4 µM throughout.

For `COC(=O)c1nnn(-c2cc(OC)c(OC)c(OC)c2)c1-c1ccc(OC)cc1`, the EC in assay [1], in assay [2] and in assay [3] was more than 4 µM each time.

On to `COc1ccc(-n2nnc(C(=O)O)c2-c2cc(OC)c(OC)c(OC)c2)cc1`, for which the EC in assay [1], in assay [2] and in assay [3] was more than 4 µM in each case. In assay [4], this compound gave a growth, % of control at 10 µM of 104%.

Turning to `CCOC(=O)c1nnn(-c2cccc(Cl)c2)c1-c1ccccc1`, the EC in assay [1], in assay [2] and in assay [3] was more than 4 µM in each case.

On to `COc1ccc(/C=C\c2cc(OC)c3c(c2)OCO3)cc1O` [Combretastatin A-2], for which the EC in assay [1] was 0.002 µM; in assay [2] it was 0.05 µM; in assay [3], 0.01 µM.

Take `COc1ccc(-c2c(C(N)=O)nnn2-c2cc(OC)c(OC)c(OC)c2)cc1`: the EC in assay [1], in assay [2] and in assay [3] was more than 4 µM in each case. The growth, % of control at 10 µM in assay [4] stood at 101%.

Regarding `COc1ccc(-c2c(C(=O)O)nnn2-c2cc(OC)c(OC)c(OC)c2)cc1`, the EC in assay [1], in assay [2] and in assay [3] was more than 4 µM throughout. In assay [4], this compound showed a growth, % of control at 10 µM of 99.4%.

Consider `COc1ccc(-n2nnc(C#N)c2-c2cc(OC)c(OC)c(OC)c2)cc1`, for which the EC in assay [1] is 1 µM; in assay [2] it was more than 4 µM; in assay [3], more than 4 µM.

Consider `COc1ccc(-c2c(C#N)nnn2-c2cc(OC)c(OC)c(OC)c2)cc1`, for which the EC in assay [1], in assay [2] and in assay [3] was more than 4 µM in each case.

As for `COc1cc(-c2c(C#N)nnn2-c2cc(OC)c(OC)c(OC)c2)cc(OC)c1OC`, the EC in assay [1], in assay [2] and in assay [3] was more than 4 µM in each case. This compound registered a growth, % of control at 10 µM in assay [4] of 98.8%.

Take `COc1cccc(-c2c(C#N)nnn2-c2cccc(Cl)c2)c1`: the EC in assay [1], in assay [2] and in assay [3] was more than 4 µM in each case. Besides, the growth, % of control at 10 µM in assay [4] is 92%.

`COc1ccc(-c2cnnn2-c2cc(OC)c3c(c2OC)OCO3)cc1`: the figures for the EC in assay [1], in assay [2] and in assay [3] were 1 µM, more than 4 µM and more than 4 µM, respectively.

Regarding `COc1ccc(-n2nnc(N)c2-c2cc(OC)c(OC)c(OC)c2)cc1`, the EC in assay [1] is 4 µM; in assay [2] it was more than 4 µM; in assay [3], more than 4 µM. Moreover, the growth, % of control at 10 µM in assay [4] was determined as 90.1%.

With `O=C(O)c1nnn(-c2cccc(Cl)c2)c1-c1ccccc1`, the EC in assay [1], in assay [2] and in assay [3] was more than 4 µM throughout.

Values taken from ChEMBL document CHEMBL3102739, “Synthesis and antiproliferative activity of conformationally restricted 1,2,3-triazole analogues of combretastatins in the sea urchin embryo model and against human cancer cell lines” (Bioorg Med Chem, 2014).
